Screening results deposited in PubChem by several laboratories.
HUVEC prolif 384 – inhibitors of HUVEC proliferation, primary screen, cell-based, 384-well. 1.1% of 86,000 active. viability, % at 10 µM (by protocol). CellTiter-Glo luminescence, 72 h; hits give low values;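 active = viability at or below 30%; inactive = viability above 30%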
Lung fibro prol – antiproliferative effect on LL 47 fibroblasts – human, LL 47 cells, CellTiter-Glo luminescence, primary screen; LL 47 human lung fibroblast viability, ATP luminescence; hits give low values; viability, % at 10 µM; 1.1% of 85,000 active;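 active = viability at or below 50% in the single dose screen; inactive = viability above 50%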;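 also: compound exposure lasted 72 h before the ATP readout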
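material = human LL 47 lung fibroblast cells | dosing = compounds added from tenfold dosing solution, 0.1% DMSO final | timing = overnight cell rest, 72 h compound treatment at 37 °C | measured by = CellTiter-Glo luminescence measuring cellular ATP | evaluation = % viability versus median cells-only luminescence | control set = cell-only wells, no compound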
H69AR inhibit – proliferation blockers of H69AR lung cancer cells, primary screen, cell-based, human, 86K library. 6% of 85,000 active. H69AR lung tumor viability, ATP luminescence, 72 h; hits give low values. viability, % at 10 µM;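 active = viability at or below 40%; inactive = viability above 40%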;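 also: multidrug resistant small cell line overexpressing MRP-1 efflux transporter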
F-actin modifier – modifiers of F-actin cytoskeleton organization, primary screen, imaging, HUVEC, phalloidin staining, high-content imaging. AID 836, 2007. inhibition, % at 2 µM. HUVEC TNFa F-actin phalloidin imaging. 0.18% of 91,000 active;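 active = inhibition above the batch mean plus 3 SD and confirmed as a hit by visual image inspection, cut at about 30% in these data, passing the limit was not always enough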
Jurkat tox 60K – cytotoxicity toward Jurkat T cells, primary screen, cytotoxicity control, cell-based, Jurkat E6.1, 60K MLSMR library. AID 463, 2006. Jurkat E6.1 viability, ATP luminescence, 48 h. inhibition, % at 4 µM. 1.2% of 56,000 active;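 active = inhibition above the mean inhibition of all tested compounds plus 3 SD, cut at about 28% in these data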
PTK2B oligo ant – antagonists of Pyk2 self-association, primary screen, Q293 cells, FERM NanoBiT luminescence, HTS | Protein-tyrosine kinase 2-beta (Homo sapiens), Q14289 | hits give low values | z-score (the deposit names both 25 µM and 10 µM) | 0.83% of 99,000 active | AID 1347419, 2020;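 active = Z-score of -3 or lower, scaled per plate to the spread of control and sample wells; inactive = z-score above -3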;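 also: negative z-score means lost luminescence so less FERM oligomerization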
Target sequence (Q14289 whole entry, looked up): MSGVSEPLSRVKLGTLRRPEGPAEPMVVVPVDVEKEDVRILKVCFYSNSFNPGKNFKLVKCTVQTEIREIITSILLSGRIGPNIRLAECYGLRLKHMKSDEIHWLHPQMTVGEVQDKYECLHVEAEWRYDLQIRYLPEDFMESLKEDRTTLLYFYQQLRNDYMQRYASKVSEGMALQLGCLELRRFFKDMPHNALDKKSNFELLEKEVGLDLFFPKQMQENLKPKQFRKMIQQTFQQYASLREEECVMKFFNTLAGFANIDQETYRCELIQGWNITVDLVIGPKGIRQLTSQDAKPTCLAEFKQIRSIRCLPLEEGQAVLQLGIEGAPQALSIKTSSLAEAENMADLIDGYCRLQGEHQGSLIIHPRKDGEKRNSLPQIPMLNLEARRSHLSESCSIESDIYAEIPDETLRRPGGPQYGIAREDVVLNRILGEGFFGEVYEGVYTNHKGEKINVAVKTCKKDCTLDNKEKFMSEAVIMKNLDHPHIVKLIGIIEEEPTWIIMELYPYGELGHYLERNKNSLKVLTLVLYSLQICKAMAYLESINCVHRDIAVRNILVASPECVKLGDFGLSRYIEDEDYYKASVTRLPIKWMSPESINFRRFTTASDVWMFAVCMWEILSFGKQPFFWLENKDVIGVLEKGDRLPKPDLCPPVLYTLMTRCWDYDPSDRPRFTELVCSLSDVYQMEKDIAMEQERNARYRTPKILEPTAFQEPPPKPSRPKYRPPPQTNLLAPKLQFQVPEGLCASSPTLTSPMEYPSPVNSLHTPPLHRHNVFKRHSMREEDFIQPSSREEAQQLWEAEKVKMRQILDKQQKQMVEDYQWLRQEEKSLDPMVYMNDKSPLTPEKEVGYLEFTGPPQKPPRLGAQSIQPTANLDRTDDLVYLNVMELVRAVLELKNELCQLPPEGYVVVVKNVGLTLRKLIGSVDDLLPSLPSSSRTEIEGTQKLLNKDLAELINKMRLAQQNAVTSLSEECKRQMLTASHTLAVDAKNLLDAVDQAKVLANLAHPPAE
A number is an active result; n = inactive; x = no result given. Only some compounds are listed: those with a hit (about 6% of all), similar ones and a draw of the others.

SMILES	HUVEC prolif 384	Lung fibro prol	H69AR inhibit	F-actin modifier	Jurkat tox 60K	PTK2B oligo ant
O=C(COC(=O)c1ccc(O)cc1)Nc1ccc(N2CCCCC2)cc1	n	n	n	n	x	n
COc1ccccc1-n1c(SCC(=O)Nc2ccc(F)cc2)nc2c(c1=O)SCC2	n	n	20	x	n	x
Cc1ccccc1C(=O)c1c[nH]c(C(N)=O)c1	x	x	x	n	x	n
O=C(Nc1ccc2nc(-c3ccccn3)[nH]c2c1)C1CCCCC1	n	n	26.1	n	x	n
COc1ccc(NC(=O)c2cc3c(-c4ccc(OC)c(OC)c4)nn(C)c3s2)cc1OC	n	n	9.7	n	x	-3.02
CCOC(=O)c1c(C)oc2c(F)c(F)c(F)c(F)c2c1=O	8.7	n	x	n	n	n
CCOC(=O)c1[nH]c(COC(=O)c2ccccc2NC(=O)c2ccco2)c(C(=O)OCC)c1C	n	n	8.5	n	x	n
CCOc1ccccc1NC(=O)C1CC2CCCC(C1)C2=O (centres undefined)	n	n	n	n	n	n
CCn1c(SCC(=O)c2ccc(Cl)cc2)nnc1-c1cccs1	n	n	n	x	x	n
O=c1c2c3n(c(=S)nc2[nH]n1-c1ccccc1)CCCCC3	n	n	n	n	x	n
CCOC(=O)CSC1=C(C#N)C(c2ccco2)C(C(=O)Nc2cccc(C(F)(F)F)c2)=C(C)N1 (centres undefined)	n	n	n	n	n	n
O=C(Cc1sc(-c2ccccc2Cl)nc1-c1ccccc1)Nc1ccc(F)cc1	n	44.8	10.8	n	x	n
Cc1ccc(NC(=O)c2ccccc2O)cc1	n	n	n	x	n	n
Cc1csc2nc(CNC(=O)C3CC=CCC3C(=O)O)cn12 (centres undefined)	n	n	n	n	n	x
CCN1C=CC(=C2C(=O)c3ccccc3C2=O)C=C1	n	n	27.1	n	n	n
Cc1ccc2[nH]c(=O)c(CN(CCCN3CCOCC3)C(=O)NC3CCCCC3)cc2c1	n	n	n	n	n	n
N=C1N(/N=C/c2ccccc2)C(=Nc2ccccc2)C(=S)N1c1ccccc1	n	n	1.6	n	x	n
Cc1cc(N2CCCC2=O)cc(C)c1S(=O)(=O)NCCOc1ccc(C(C)(C)C)cc1	n	n	33	n	x	n
CCOC(=O)C1CCN(Cc2ccccc2C)CC1	n	n	n	30.3	x	n
NC(=O)c1ccccc1N=Cc1ccccn1	x	x	x	n	n	n
c1csc(CCNc2ncnc3sc4c(c23)CCC4)c1	n	n	n	n	40.0	x
CCCNC(=O)N1CCC(C(=O)c2cccc(F)c2)CC1	n	n	n	n	x	n
Cc1ccc(NC(=O)Cn2nnc(C(=O)NCc3ccccc3)c2N)cc1C	x	x	x	n	x	n
O=C(Cn1nc(C(F)(F)F)c2c1CCC2)N1CCN(c2ccccc2)CC1	n	n	n	n	n	n
CCOC(=O)C1=C(Cc2ccc(F)cc2)C(=O)c2ccccc2C1=O	6.5	n	0.8	n	x	n
SMILES	HUVEC prolif 384	Lung fibro prol	H69AR inhibit	F-actin modifier	Jurkat tox 60K	PTK2B oligo ant
CCS(=O)(=O)c1ccc2oc(SCC(=O)NC(C)C3CC4CCC3C4)nc2c1 (centres undefined)	n	n	n	n	x	n
COc1cc(/C=C2/SC(=NCc3ccccc3)N(Cc3ccccc3)C2=O)ccc1O	x	x	x	n	x	n
CCOC(=O)N1CC=C2C(C#N)=C(N)C(C#N)(C#N)[C@H](c3ccsc3)[C@H]2C1	n	n	n	n	n	n
CCOc1ccc(S(=O)(=O)Nc2cccc(Cl)c2)cc1	n	x	10.0	n	n	n
CC(NC(=O)Nc1nnc(C(F)(F)F)s1)(C(F)(F)F)C(F)(F)F	28	28	6.2	n	x	n
CCCCN1CNC(=S)N(c2ccccc2OCC)C1	x	x	x	x	x	n
O=c1[nH]c2c(cc1CNCCN1CCOCC1)c(-c1cccc(F)c1)nn2-c1ccccc1	n	n	n	x	n	x
O=C(Nc1ccc(Cl)cc1-c1nc2ccccc2s1)c1ccco1	n	n	30	n	x	n
